The record followed here is ChEMBL document CHEMBL4043283, “Discovery and Preclinical Development of IIIM-290, an Orally Active Potent Cyclin-Dependent Kinase Inhibitor” (J Med Chem, 2018).

Broadly, the inhibition is the relative decrease from the control value, in per cent.

One test concerns HL-60. In words: Growth inhibition of human HL60 cells at 10 uM after 48 hrs by MTT assay relative to control. The format is functional. The following applies: HL-60, 48 h, read-out: GI. Summed up: (§1)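 Single-concentration primary screen at 10 μM by MTT assay. Cells were NCI-sourced cancer lines grown in appropriate medium at 37 °C, 95% humidity, 5% CO2. Growth inhibition is expressed relative to control.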
A general note: Formazan colour is commonly taken as a measure of viable cells.

Test [1] concerns the target CDK9/cyclin T1 (Homo sapiens) (UniProt O60563+P50750). In words: Inhibition of CDK9/cyclin T1 (unknown origin) at 0.5 uM using YSPTSPSYSPTSPSYSPTSPKKK as substrate after 30 mins in presence of [33P]-gamma-ATP by filter binding assay relative to control. It counts as protein-complex assay.
In another test the test system is MCF7. The test is described as follows: Growth inhibition of human MCF7 cells at 10 uM after 48 hrs by MTT assay relative to control. It counts as functional. The following applies: MCF7, 48 h, read-out: GI. In short, it runs like this: as §1
The next test concerns Caco-2. The test is described as follows: Growth inhibition of human Caco2 cells at 10 uM after 48 hrs by MTT assay relative to control. The format is functional. The following applies: Caco-2, 48 h, read-out: GI. Summed up: as §1
The next test has as its system PC-3. The test is described as follows: Growth inhibition of human PC3 cells at 10 uM after 48 hrs by MTT assay relative to control. It counts as functional. The note with it: PC-3, 48 h, read-out: GI. In short, it runs like this:
as §1

A further test has as its system MIA PaCa-2. The test is described as follows: Growth inhibition of human MIAPaCa2 cells at 10 uM after 48 hrs by MTT assay relative to control. It counts as functional. The note with it: MIA PaCa-2, 48 h, read-out: GI. Summed up: as §1
The target of test [2] is CDK2/Cyclin A2 (Homo sapiens) (UniProt P24941+P20248). In words: Inhibition of CDK2/cyclin A (unknown origin) at 0.5 uM using histone H1 as substrate after 30 mins in presence of [33P]-gamma-ATP by filter binding assay relative to control. The format is protein-complex assay.

For `Cc1cc(=O)c2c(O)c(CN3CCCC3C(=O)O)c(O)c([C@H]3CCN(C)C[C@H]3O)c2o1` (stereo not given in full), the inhibition of growth at 10 µM was 16% in the test with HL-60; 21% with MCF7; 30% in the test with Caco-2; 0% with PC-3; 10% in the test on MIA PaCa-2. Also, the values for the inhibition in test [1] and in test [2] were 0% and 17%, respectively.
For `Cc1oc2c([C@H]3CCN(C)C[C@H]3O)c(O)cc(O)c2c(=O)c1C(O)c1ccccc1Br` (stereo not given in full), the inhibition of growth at 10 µM in the test with HL-60 came out at 52%; in the test on MCF7, 21%; in the test on Caco-2, 7%; in the test on PC-3, 45%; in the test on MIA PaCa-2 it was 10%. In addition, the inhibition in test [1] is 29%; in test [2], 0%.
In the case of `CCOC(=O)N1CCN(Cc2c(O)c([C@H]3CCN(C)C[C@H]3O)c3oc(C)cc(=O)c3c2O)CC1`, the inhibition of growth at 10 µM in the test with HL-60 is 16%; with MCF7, 31%; with Caco-2 it was 18%; with PC-3, 1%; in the test with MIA PaCa-2, 4%. For the same molecule, the inhibition was found to be 0% in test [1] and 5% in test [2].
For `Cc1cc(=O)c2c(O)cc(OC/C=C/c3ccccc3)c([C@H]3CCN(C)C[C@H]3O)c2o1`, the inhibition of growth at 10 µM worked out at 21% in the test with HL-60; 7% in the test on MCF7; 9% in the test with Caco-2; 18% with PC-3; 11% in the test with MIA PaCa-2. For the same molecule, the inhibition in test [1] turned out to be 8%; in test [2] it was 7%.
Consider `Cc1cc(=O)c2c(O)cc(O)c([C@H]3CCN(C)C[C@H]3OC(=O)c3ccco3)c2o1`, for which the inhibition of growth at 10 µM with HL-60 is 22%; in the test on MCF7, 20%; in the test with Caco-2 it was 33%; in the test on PC-3, 23%; with MIA PaCa-2 it was 13%. The inhibition in test [1] amounted to 0%; in test [2], 10%.
Regarding `COc1ccc(COc2cc(O)c3c(=O)cc(C)oc3c2[C@H]2CCN(C)C[C@H]2O)cc1`, the inhibition of growth at 10 µM worked out at 23% in the test on HL-60; 16% in the test with MCF7; 8% with Caco-2; 35% in the test with PC-3; 15% with MIA PaCa-2. Besides, the inhibition in test [1] turned out to be 0%; in test [2] it was 10%.
Take `Cc1cc(=O)c2c(O)c(CN3CCC(Cc4ccccc4)CC3)c(O)c([C@H]3CCN(C)C[C@H]3O)c2o1`: the inhibition of growth at 10 µM in the test on HL-60 was found to be 28%; in the test with MCF7, 17%; in the test with Caco-2 it was 21%; in the test with PC-3, 16%; with MIA PaCa-2, 18%. Moreover, the inhibition was determined as 0% in test [1] and 4% in test [2].
Regarding `Cc1cc(=O)c2c(O)c(CN3CCCC3CO)c(O)c([C@H]3CCN(C)C[C@H]3O)c2o1` (stereo not given in full), the inhibition of growth at 10 µM in the test on HL-60 was 33%; in the test on MCF7, 22%; in the test with Caco-2 it was 19%; in the test on PC-3 it was 15%; in the test with MIA PaCa-2, 13%. Besides, the values for the inhibition in test [1] and in test [2] were 5% and 0%, respectively.
Consider `Cc1cc(=O)c2c(O)c(CN3CCN(C(=O)OC(C)(C)C)CC3)c(O)c([C@H]3CCN(C)C[C@H]3O)c2o1`, for which the inhibition of growth at 10 µM with HL-60 is 13%; with MCF7, 16%; in the test on Caco-2 it was 21%; in the test with PC-3, 1%; in the test on MIA PaCa-2, 6%. Further, the values for the inhibition in test [1] and in test [2] were 0% and 2%, respectively.
Consider `COc1ccc(C(O)c2c(C)oc3c([C@H]4CCN(C)C[C@H]4O)c(O)cc(O)c3c2=O)cc1Br` (stereo not given in full), for which the inhibition of growth at 10 µM was found to be 23% in the test with HL-60; 41% with MCF7; 0% in the test with Caco-2; 0% in the test with PC-3; 3% with MIA PaCa-2. Moreover, the inhibition in test [1] was 0%; in test [2], 3%.
Turning to `Cc1cc(=O)c2c(O)c(CN3CCC(N4CCCCC4)CC3)c(O)c([C@H]3CCN(C)C[C@H]3O)c2o1`, the inhibition of growth at 10 µM in the test on HL-60 stood at 34%; in the test on MCF7, 25%; with Caco-2, 31%; with PC-3, 17%; with MIA PaCa-2, 23%. The inhibition amounted to 5% in test [1] and 10% in test [2].
For `Cc1oc2c([C@H]3CCN(C)C[C@H]3O)c(O)cc(O)c2c(=O)c1C(O)c1csc([N+](=O)[O-])c1` (stereo not given in full), the inhibition of growth at 10 µM with HL-60 amounted to 45%; in the test with MCF7, 20%; in the test on Caco-2, 3%; in the test on PC-3 it was 0%; in the test with MIA PaCa-2 it was 41%. Moreover, the inhibition in test [1] turned out to be 0%; in test [2] it was 7%.
`Cc1oc2c([C@H]3CCN(C)C[C@H]3O)c(O)cc(O)c2c(=O)c1C(O)c1cccc(Cl)c1` (stereo not given in full): the inhibition of growth at 10 µM with HL-60 was determined as 22%; with MCF7 it was 5%; with Caco-2, 4%; in the test with PC-3 it was 31%; in the test with MIA PaCa-2, 2%. Further, the figures for the inhibition in test [1] and in test [2] were 4% and 0%, respectively.
On to `Cc1cc(=O)c2c(O)c(CN3CCCC3)c(O)c([C@H]3CCN(C)C[C@H]3O)c2o1`, for which the inhibition of growth at 10 µM with HL-60 was 38%; in the test on MCF7 it was 12%; in the test on Caco-2 it was 22%; in the test on PC-3, 10%; in the test with MIA PaCa-2, 28%. For the same molecule, the inhibition in test [1] stood at 5%; in test [2], 7%.
Regarding `Cc1oc2c([C@H]3CCN(C)C[C@H]3O)c(O)cc(O)c2c(=O)c1C(O)c1cc(F)cc(F)c1` (stereo not given in full), the inhibition of growth at 10 µM with HL-60 was 30%; in the test on MCF7 it was 25%; with Caco-2, 10%; in the test on PC-3, 0%; in the test with MIA PaCa-2, 6%. The inhibition was found to be 10% in test [1] and 2% in test [2].
For `CCN(CC)Cc1c(O)c([C@H]2CCN(C)C[C@H]2O)c2oc(C)cc(=O)c2c1O`, the inhibition of growth at 10 µM in the test with HL-60 is 47%; in the test on MCF7 it was 24%; in the test with Caco-2, 17%; in the test with PC-3, 2%; with MIA PaCa-2 it was 27%. Moreover, the inhibition in test [1] turned out to be 4%; in test [2], 0%.
Turning to `Cc1cc(=O)c2c(O)c(CN(C(C)C)C(C)C)c(O)c([C@H]3CCN(C)C[C@H]3O)c2o1`, the inhibition of growth at 10 µM turned out to be 21% in the test with HL-60; 33% with MCF7; 22% with Caco-2; 0% with PC-3; 11% in the test with MIA PaCa-2. The inhibition in test [1] was 12%; in test [2], 1%.
For `Cc1oc2c([C@H]3CCN(C)C[C@H]3O)c(O)cc(O)c2c(=O)c1C(O)c1ccc(Cl)cc1` (stereo not given in full), the inhibition of growth at 10 µM in the test on HL-60 amounted to 2%; in the test with MCF7, 6%; with Caco-2, 3%; in the test on PC-3 it was 41%; with MIA PaCa-2, 15%. Further, the inhibition in test [1] and in test [2] was 0% throughout.
In the case of `Cc1cc(=O)c2c(O)c(CN3CCN(C)CC3)c(O)c([C@H]3CCN(C)C[C@H]3O)c2o1`, the inhibition of growth at 10 µM in the test with HL-60 came out at 15%; in the test on MCF7, 10%; in the test on Caco-2, 30%; in the test on PC-3, 0%; in the test on MIA PaCa-2, 6%. The inhibition stood at 2% in test [1] and 0% in test [2].
As for `Cc1cc(=O)c2c(O)cc(OCc3ccccc3)c([C@H]3CCN(C)C[C@H]3O)c2o1`, the inhibition of growth at 10 µM in the test with HL-60 is 24%; in the test on MCF7, 1%; in the test on Caco-2, 18%; in the test with PC-3 it was 41%; in the test on MIA PaCa-2, 14%. In addition, the inhibition worked out at 0% in test [1] and 10% in test [2].
